# Experimental data taken from ChEMBL document CHEMBL1151818, “Antimalarial peptides from marine cyanobacteria: isolation and structural elucidation of gallinamide A” (J Nat Prod, 2009).
# pIC50: −log10 of the molar value. Calls of active or inactive are those of the source. No cut-off for these calls is given here. Non-standard residues stand in square brackets, D forms with d. Residues, ends and D or L forms follow the SMILES beside them. *: point of attachment. X1 = COC1=CC(=O)N(C(=O)[C@@H](O*)C(C)C)[C@H]1Cc1ccccc1; NMe2Val = CC(C)[C@@H](C(=O)*)N(C)C; NMeV = CN[C@H](C(=O)O)C(C)C
# Tests used:
# NCI-H460 [1] = experiment: Cytotoxicity against human NCI-H460 cells; assay type: functional; details: read-out: TC50 (the source's name)
# Summary of the method: (§1)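 In vitro assay; 16.9 µM was the highest concentration tested.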
# Plasmodium falciparum = experiment: Antimalarial activity against chloroquine-resistant Plasmodium falciparum W2; assay type: functional, organism-based
# Leishmania donovani = experiment: Antileishmanial activity against Leishmania donovani; assay type: functional, organism-based
# NCI-H460 [2] = experiment: Cytotoxicity against human NCI-H460 cells at 16.9 uM; assay type: functional, cell-based; summary of the method: as §1
# N2a = experiment: Cytotoxicity against mouse Neuro2a cells at 16.9 uM; assay type: functional, cell-based; summary of the method: as §1
# [3] = Cytotoxicity against african green monkey Vero cells; assay type: cell-based; details: chlorocebus sabaeus, read-out: TC50 (the source's name)
# Trypanosoma cruzi = experiment: Antitrypanosomal activity against Trypanosoma cruzi at 16.9 uM; assay type: functional, organism-based; summary of the method: as §1
structure (smiles),measurement,setting,value
COC1=CC(=O)N(C(=O)[C@@H](OC(=O)[C@@H]2CCCN2C(=O)[C@@H]2CCCN2C(=O)[C@H](C(C)C)N(C)C(=O)[C@@H](NC(=O)[C@H](C(C)C)N(C)C)C(C)C)C(C)C)[C@H]1Cc1ccccc1 [DOLASTATIN 15] (NMe2Val-V[NMeV]PP-X1),CC50,NCI-H460 [1],0.0024 µM
same,Activity,Plasmodium falciparum,Active
C[C@@H]1[C@H](O)[C@@H](C)/C=C/C=C/C=C/C=C/C=C/C=C/C=C/[C@H](O[C@@H]2O[C@H](C)[C@@H](O)[C@H](N)[C@@H]2O)C[C@@H]2O[C@](O)(C[C@@H](O)C[C@@H](O)[C@H](O)CC[C@@H](O)C[C@@H](O)CC(=O)O[C@H]1C)C[C@H](O)[C@H]2C(=O)O [AMPHOTERICIN B],pIC50,Leishmania donovani,6.99
CC[C@H](C)[C@@H](C(=O)O[C@@H](CC(C)C)C(=O)N[C@@H](CC(C)C)C(=O)N[C@@H](C)/C=C/C(=O)N1C(=O)C=C(OC)[C@@H]1C)N(C)C [GALLINAMIDE A],Activity,NCI-H460 [2],inactive
same,Activity,N2a,inactive
same,CC50,[3],10.4 µM
same,pIC50,Leishmania donovani,5.03
same,pIC50,Trypanosoma cruzi,< 4.77
same,pIC50,Plasmodium falciparum,5.08
CC1CS(=O)(=O)CCN1/N=C/c1ccc([N+](=O)[O-])o1 (stereo not given) [NIFURTIMOX],pIC50,Trypanosoma cruzi,4.87
